Results taken from ChEMBL document CHEMBL2202976, “Structure requirements for anaerobe processing of azo compounds: implications for prodrug design” (Bioorg Med Chem Lett, 2012).

Experiments:
Type in all cases: ADME
[1] = Prodrug conversion assessed as Clostridium perfringens azoreductase-mediated prednisolone formation by HPLC analysis
[2] = Drug metabolism assessed as Clostridium perfringens azoreductase-mediated reoxidation of hydrazine intermediate to parent azo compound at 6 hrs by LCMS analysis
Method in brief: (§1)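 Azo substrate incubated in Clostridium perfringens culture. Samples taken at 0 h and 6 h and analysed by LCMS, resolving parent azo isomer peaks from the hydrazine intermediate peak.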

[3] = Drug metabolism assessed as Clostridium perfringens-mediated hydrazine intermediate formation at 6 hrs by LCMS analysis; method in brief: as §1
azoreductase = test: Drug metabolism assessed as Clostridium perfringens azoreductase-mediated reduction at 6 hrs by HPLC analysis; details: read-out: Drug metabolism
Method in brief: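 Azo substrates incubated with Clostridium perfringens culture and sampled over time to 6 h. Parent loss and product formation followed by reverse-phase HPLC with PDA UV detection, with the azo chromophore absorbing at 300–400 nm.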

[4] = Drug metabolism assessed as Clostridium perfringens azoreductase-mediated dihydroquinolone derivative formation by HPLC analysis
[5] = Prodrug conversion assessed as Clostridium perfringens azoreductase-mediated disproportionation to parent amine by HPLC analysis
[6] = Drug metabolism assessed as Clostridium perfringens azoreductase-mediated reduction within 4 hrs by HPLC analysis
[7] = Drug metabolism assessed as Clostridium perfringens azoreductase-mediated reoxidation of hydrazine intermediate to parent azo compound by LCMS analysis; method in brief: as §1
[8] = Drug metabolism assessed as Clostridium perfringens azoreductase-mediated hydrazine intermediate formation by LCMS analysis; method in brief: as §1

Row | SMILES | Drug metabolism [5] | Drug metabolism [6] | Drug metabolism [7] | Drug metabolism [8] | further results
1 | O=C(O)CCc1ccccc1/N=N/c1ccc(C(=O)NCC(=O)O)cc1 | – | – | – | – | Drug metabolism [1]: Not Active
2 | C[C@]12C=CC(=O)C=C1CC[C@@H]1[C@@H]2[C@@H](O)C[C@@]2(C)[C@H]1CC[C@]2(O)C(=O)COC(=O)CCc1ccccc1/N=N/c1ccc(C(=O)O)cc1 | – | – | – | – | Drug metabolism [2]: Active; Drug metabolism [3]: Active; metabolised at 6 h (azoreductase): 55%; Drug metabolism [4]: Not Active; Drug metabolism [1]: Not Active
3 | N#Cc1ccc(/N=N/c2ccc(O)cc2)cc1 | Active | Active | – | – | –
4 | O=C(O)c1ccc(/N=N/c2ccc(O)cc2)cc1 | Active | Active | – | – | –
5 | O=[N+]([O-])c1ccc(/N=N/c2ccc(O)cc2)cc1 | Active | Active | – | – | –
6 | N#Cc1ccc(/N=N/c2ccccc2)cc1 | – | – | Active | Active | –
7 | O=C(O)CCc1ccccc1/N=N/c1ccc(C(=O)O)cc1 | – | – | – | – | Drug metabolism [1]: Not Active
8 | CN(C)c1ccc(/N=N/c2ccccc2C(=O)O)cc1 | Active | Active | – | – | –
9 | FC(F)(F)c1ccc(/N=N/c2ccccc2)cc1 | Active | – | Not Active | Active | –
10 | O=C(O)c1cccc(/N=N/c2ccccc2)c1 | – | – | Active | Active | –
11 | O=C(O)c1ccc(/N=N/c2ccccc2)cc1 | – | – | Active | Active | –
12 | Brc1ccc(/N=N/c2ccccc2)cc1 | – | – | Active | Active | –
13 | Oc1ccc(/N=N/c2ccc(Br)cc2)cc1 | Active | Active | – | – | –
14 | CN(C)c1ccc(/N=N/c2ccccc2)cc1 [DIMETHYL YELLOW] | Active | Active | – | – | –
